This is a sample that favours compounds with a hit; in the whole collection about 2.3% have one here.
OXTR potentiate: human OXTR potentiators, primary screen, fluorescence, CHO-OTR cells, Fluo-8 calcium. Oxytocin receptor (Homo sapiens), P30559. AID 2445, 2010. activation, % at 3 µM. 320,000 tested, 0.061% active. Fluo-8 calcium fluorescence, potentiator mode; 0% = oxytocin EC15, 100% = EC100;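 active means activation above that plate's cutoff, the mean activation of tested compounds plus 3 SD, cut at about 6.6% in these data, passing the limit was not always enough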
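test system = CHO-OTR cells, human receptor | compound = single-point 3.0 µM | schedule = 6 min compound pre-incubation at room temperature, 100 s kinetic read | signal = Fluo-8 no-wash calcium dye fluorescence, excitation 470-495 nm, emission 515-575 nm | repeats = single well per compound, singlicate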
V1R ag counter: agonists of human V1a receptor, primary screen, counter-screen for OXTR agonist project, fluorescence, CHO-V1R cells. Fluo-8 calcium fluorescence, agonist mode; 0% DMSO, 100% 3 nM vasopressin. activation, % at 3 µM. 320,000 tested, 0.25% active. AID 2797, 2010;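 active means activation above the mean activation of all tested compounds plus 3 SD, per screening run, cut at about 20% in these data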;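 further: signal is peak over basal fluorescence ratio across a 100 second FLIPR read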
Target sequence (P37288 whole entry, looked up): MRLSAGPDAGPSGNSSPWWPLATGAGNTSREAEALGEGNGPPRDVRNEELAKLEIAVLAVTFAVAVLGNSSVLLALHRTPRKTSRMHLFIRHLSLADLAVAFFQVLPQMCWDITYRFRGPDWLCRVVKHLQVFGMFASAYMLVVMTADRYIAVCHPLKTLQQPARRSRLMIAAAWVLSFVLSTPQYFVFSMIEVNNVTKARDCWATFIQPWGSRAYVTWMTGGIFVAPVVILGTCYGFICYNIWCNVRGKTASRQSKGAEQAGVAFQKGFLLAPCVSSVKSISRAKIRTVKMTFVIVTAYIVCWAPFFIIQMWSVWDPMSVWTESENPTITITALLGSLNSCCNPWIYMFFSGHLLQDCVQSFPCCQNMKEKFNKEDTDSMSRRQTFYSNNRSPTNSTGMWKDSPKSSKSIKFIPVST
OXTR agonist: human OXTR agonists, primary screen, fluorescence, CHO-OTR cells, Fluo-8 calcium | Oxytocin receptor (Homo sapiens), P30559 | Fluo-8 calcium fluorescence; normalized: DMSO 0%, oxytocin 100% | activation, % at 3 µM | 320,000 tested, 0.32% active;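 active means activation above the mean of all tested compounds plus 3 SD, cutoff set per screening run, cut at about 20% in these data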;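 further: peak over basal fluorescence ratio from a 100 s FLIPR kinetic read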
TAAR1 antag: human TAAR1 antagonists, primary screen, Fluo-8 calcium fluorescence, CHO RD-HGA16 cells; Trace amine-associated receptor 1 (Homo sapiens), Q96RJ0; antagonist; inhibition, % at 3 µM; 360,000 tested, 1.5% active;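 active means inhibition above a per-plate cutoff, the mean inhibition of test compounds on that plate plus 3 SD, cut at about 49% in these data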
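test system = CHO RD-HGA16 cells bearing hTAAR1 | replication = singlicate | controls = DMSO-only wells and EC80 β-PEA-stimulated wells | reagent = EC80 β-phenethylamine stimulus | read-out basis = percent inhibition of PEA-evoked calcium signal, max/basal emission ratio | schedule = seeding 17-24 h prior, 75-min 37 °C, 30-min RT dye loading | signal = kinetic Fluo-8 calcium fluorescence measurement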
TAAR1 ag: human TAAR1 agonists, primary screen, Fluo-8 calcium fluorescence, CHO RD-HGA16 cells. activation, % at 3 µM. AID 624467, 2012. 360,000 tested, 0.99% active. vehicle wells 0%, saturating PEA agonist 100%. Trace amine-associated receptor 1 (Homo sapiens), Q96RJ0;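 active means activation above the mean activation of all test compounds in the run plus 3 SD, cut at about 38% in these data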
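Repeats: no replicates (n 1) | Material: CHO-derived RD-HGA16 cells with stable Gα16 and human TAAR1 | Technique: Kinetic Fluo-8 calcium fluorescence | Schedule: 17-24 h seeding, 75 min 37 °C dye, 30 min RT | Evaluation: % activation from peak over basal fluorescence ratio, DMSO-to-PEA scaled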
TAAR1 nonsel count: nonselective antagonists in TAAR1 counter-screen cells, counter-screen for hTAAR1 antagonist project, cell-based, fluorescence, calcium. counterscreen cell line, antagonist mode. 2,400 tested, 77% active. inhibition, % at 3 µM. shares compounds with TAAR1 antag; in the data active means inhibition above about 22%;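 further: CHO-Ga16 host cells stimulated with ATP at an EC80 level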
TAAR1 antag conf: human TAAR1 antagonists, retest of hits, confirmation, cell-based, fluorescence. inhibition, % at 3 µM. TAAR1-expressing cells, fluorescence antagonist read-out. shares compounds with TAAR1 antag. AID 651785, 2012. 2,400 tested, 40% active; in the data active means inhibition above about 49%;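 further: CHO-Ga16 host cells challenged with agonist PEA near its EC80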
Ga16 nonsel ag: calcium activation in Ga16-expressing cells, counter-screen for TAAR1 antagonist project, cell-based, fluorescence; 2,400 tested, 18% active; AID 651953, 2012; agonist counterscreen; shares compounds with TAAR1 antag; activation, % at 3 µM; in the data active means activation above about 12%
TAAR1 ag count: TAAR1 activation by candidate antagonists – cell-based, fluorescence, counter-screen for TAAR1 antagonist project | shares compounds with TAAR1 antag | hTAAR1 cell line, agonist mode | activation, % at 3 µM | 2,400 tested, 2% active | AID 651955, 2012; in the data active means activation above about 37%;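 further: CHO cells stably expressing TAAR1 with calcium dye readout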
A number is an active result; – = inactive; · = no result shown.

SMILES	OXTR potentiate	V1R ag counter	OXTR agonist	TAAR1 antag	TAAR1 ag	TAAR1 nonsel count	TAAR1 antag conf	Ga16 nonsel ag	TAAR1 ag count
Cc1ccc(C)c(NC(=O)CCN2C(=O)c3ccccc3C2=O)c1	·	·	·	–	–	·	·	·	·
CN(Cc1ccccc1)C(=O)c1cccc(NC(=O)Cc2cccc([N+](=O)[O-])c2)c1	–	–	–	65	–	26	–	–	–
COc1cc(C)ccc1OCC(=O)OCC(=O)c1[nH]c(C)c(C(C)=O)c1C	–	–	–	–	–	·	·	·	·
CN(C)Cc1c(C(=O)N/N=C/c2ccco2)nnn1-c1nonc1N	–	–	–	–	–	·	·	·	·
O=C(CSC1CCc2ccccc21)NN=Cc1ccco1 (configuration not stated)	·	·	·	–	–	·	·	·	·
Cc1cc(C)nc(/N=C(\N)Nc2ccc(S(N)(=O)=O)cc2)n1	–	–	–	–	–	·	·	·	·
CCOc1ccc(/C=C(\C#N)C(=O)c2c(C)[nH]c3ccccc23)cc1OC	–	–	–	57.9	–	–	–	–	–
S=C(NC1CCCCC1)N(CCc1nc2ccccc2[nH]1)C1CCCC1	–	–	–	54	–	28	–	–	–
Cc1cccc(N2CCN(C(=O)C3CCN(S(=O)(=O)c4cccc5cccnc45)CC3)CC2C)c1 (configuration not stated)	–	–	–	75.4	–	27.8	53.6	–	–
CC(C)(C)OC(=O)C[C@@H]1C/C=C\C[C@@H](CC(=O)N[C@@H](CO)Cc2ccccc2)C(=O)NC[C@@H](c2ccccc2)OC1=O	–	–	–	67	–	28	–	–	–
O=C(NCCN1C(=O)S/C(=C\c2ccccc2)C1=O)c1cc(S(=O)(=O)N2CCOCC2)c(Cl)cc1Cl	–	–	–	78.3	–	50.4	70.0	19.4	–
CC1CC1c1ccc(/C=C(\C#N)C(=O)Nc2ccc(Cl)cc2)o1 (configuration not stated)	–	–	–	52	–	–	–	–	–
NNC(=O)c1[nH]c2ccc([N+](=O)[O-])cc2c1-c1ccccc1	–	–	–	–	–	·	·	·	·
O=C(NCc1ccc2c(c1)OCO2)C(=O)NC1CCCCC1	–	–	–	–	–	·	·	·	·
CN(C1CCCCC1)S(=O)(=O)c1ccc(NC(=O)c2ccc(Br)o2)cc1	–	–	–	63.4	–	22.7	–	–	–
NC(=O)COc1cccc(/C=N/NC(=O)c2ccc(-n3cccc3)cc2)c1	–	–	–	84.0	–	–	55.2	–	–
N#Cc1c(-c2cccc(Br)c2)cc(-c2cccnc2)nc1N	–	–	–	56	–	–	–	–	–
C#CCNC(=O)C[C@@H]1C[C@@]2(C(=O)OC)CCCCC=C2N(Cc2ccc3c(c2)OCO3)C1=O	·	·	·	–	–	·	·	·	·
CCOC(=O)N1CCN(C(=O)CSc2nc3c([nH]c4ccccc43)c(=O)n2CCOC)CC1	–	–	–	55	–	28	–	–	–
CCN1C(=O)C(CC(=O)Nc2ccc(OC)cc2)N(CCc2ccccc2F)C1=S (configuration not stated)	–	–	–	74.5	–	30.8	–	–	–
O=S1(=O)CC(N2CCC(c3ccccc3)CC2)CN1Cc1cn(Cc2ccc(C(F)(F)F)cc2)nn1 (configuration not stated)	·	·	·	–	–	·	·	·	·
